Assay results as given in ChEMBL document CHEMBL5046217, “Discovery of New Imidazo[2,1-b]thiazole Derivatives as Potent Pan-RAF Inhibitors with Promising In Vitro and In Vivo Anti-melanoma Activity” (J Med Chem, 2021).
One block for each compound: values may come before it.

Columns and labels:
[1] = biological target: RAF proto-oncogene serine/threonine-protein kinase (Homo sapiens, UniProt P04049); assay: Inhibition of human wild type CRAF using myelin basic protein as substrate in presence of [gamma-33P]ATP incubated for 40 mins by scintillation counting method
[2] = biological target: Serine/threonine-protein kinase B-raf (Homo sapiens, UniProt P15056); assay: Inhibition of human wild type BRAF using myelin basic protein as substrate in presence of [gamma-33P]ATP incubated for 40 mins by scintillation counting method
Method in brief: (§1)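 Radiometric kinase assay run at Reaction Biology. Kinase (5−10 mU) in 25 mM Tris pH 7.5, 0.02 mM EGTA, 10 mM magnesium acetate with 0.66 mg/mL myelin basic protein and [γ-33P]ATP at 1 μM ATP. Reaction started with Mg-ATP and run 40 min at room temperature, then stopped with 3% phosphoric acid. Spotted on P30 filtermat, washed, scintillation counted.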

[3] = Cytotoxicity against human L132 cells assessed as cell growth inhibition incubated for 48 hrs by MTT assay; format: toxicity, cell-based
[4] = Cytotoxicity against human BJ cells assessed as cell growth inhibition incubated for 48 hrs by MTT assay; format: toxicity, cell-based
Method in brief: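 BJ1 normal skin fibroblasts were seeded at 10 × 10³ cells/well with compound in triplicate wells and grown in DMEM-F12 at 37 °C, 5% CO₂, across an eight-point dilution series. Growth inhibition was calculated as (1 − T/C) × 100, and IC50 was taken from the dose–response curve.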

[5] = biological target: Serine/threonine-protein kinase B-raf (Homo sapiens, UniProt P15056, V600E); assay: Inhibition of human BRAF V600E mutant using myelin basic protein as substrate in presence of [gamma-33P]ATP incubated for 40 mins by scintillation counting method; method in brief: as §1
[6] = system: UACC-257; assay: Antiproliferative activity against human UACC-257 cells assessed as total growth inhibition measured after 48 hrs by SRB assay; details: UACC-257, 48 h
[7] = system: SK-MEL-2; assay: Antiproliferative activity against human SK-MEL-2 cells assessed as total growth inhibition measured after 48 hrs by SRB assay; details: SK-MEL-2, 48 h
[8] = system: M14; assay: Antiproliferative activity against human M14 cells assessed as cell growth inhibition measured after 48 hrs by SRB assay; details: M14, 48 h
[9] = system: Panel ovarian (Carcinoma cell lines); assay: cells; details: Homo sapiens, 48 h, read-out: INH
[10] = system: M14; assay: Antiproliferative activity against human M14 cells assessed as total growth inhibition measured after 48 hrs by SRB assay; details: M14, 48 h
[11] = system: Panel colon (Carcinoma cell lines); assay: Antiproliferative activity against human Panel colon (Carcinoma cell lines) assessed as cell growth inhibition measured after 48 hrs by SRB assay
[12] = system: Malme-3M; assay: Antiproliferative activity against human Malme-3M cells assessed as cell growth inhibition measured after 48 hrs by SRB assay
[13] = system: SK-MEL-5; assay: Antiproliferative activity against human SK-MEL-5 cells assessed as total growth inhibition measured after 48 hrs by SRB assay; details: SK-MEL-5, 48 h
[14] = system: MDA-MB-435; assay: Antiproliferative activity against human MDA-MB-435 cells assessed as cell growth inhibition measured after 48 hrs by SRB assay; details: MDA-MB-435, 48 h
[15] = in vitro; details: human, BJ cells and Malme-3M cells
[16] = system: Malme-3M; assay: Antiproliferative activity against human Malme-3M cells assessed as total growth inhibition measured after 48 hrs by SRB assay
[17] = system: Panel ovarian (Carcinoma cell lines); assay: Antiproliferative activity against human Panel ovarian (Carcinoma cell lines) assessed as cell growth inhibition measured after 48 hrs by SRB assay
[18] = system: NSCLC; assay: Antiproliferative activity against human NSCLC cell line assessed as cell growth inhibition measured after 48 hrs by SRB assay
[19] = system: MDA-MB-435; assay: Antiproliferative activity against human MDA-MB-435 cells assessed as total growth inhibition measured after 48 hrs by SRB assay; details: MDA-MB-435, 48 h
[20] = system: UACC-62; assay: Antiproliferative activity against human UACC-62 cells assessed as cell growth inhibition measured after 48 hrs by SRB assay; details: UACC-62, 48 h
[21] = system: Panel breast (Carcinoma cell lines); assay: Antiproliferative activity against human Panel breast (Carcinoma cell lines) assessed as cell growth inhibition measured after 48 hrs by SRB assay
[22] = system: Panel leukemia (Carcinoma cell lines); assay: Antiproliferative activity against human Panel leukemia (Carcinoma cell lines) assessed as cell growth inhibition measured after 48 hrs by SRB assay
[23] = system: Panel melanoma (Carcinoma cell lines); assay: Antiproliferative activity against human Panel melanoma (Carcinoma cell lines) assessed as cell growth inhibition measured after 48 hrs by SRB assay
[24] = system: Panel renal (Carcinoma cell lines); assay: Antiproliferative activity against human Panel renal (Carcinoma cell lines) assessed as cell growth inhibition measured after 48 hrs by SRB assay
[25] = system: SK-MEL-28; assay: Antiproliferative activity against human SK-MEL-28 cells assessed as total growth inhibition measured after 48 hrs by SRB assay; details: SK-MEL-28, 48 h
[26] = system: LOX IMVI; assay: Antiproliferative activity against human LOX IMVI cells assessed as total growth inhibition measured after 48 hrs by SRB assay
[27] = system: LOX IMVI; assay: Antiproliferative activity against human LOX IMVI cells assessed as cell growth inhibition measured after 48 hrs by SRB assay
[28] = system: Panel melanoma (Carcinoma cell lines); assay: cells; details: Homo sapiens, 48 h, read-out: INH
[29] = system: SK-MEL-28; assay: Antiproliferative activity against human SK-MEL-28 cells assessed as cell growth inhibition measured after 48 hrs by SRB assay; details: SK-MEL-28, 48 h
[30] = system: Panel prostate (Carcinoma cell lines); assay: Antiproliferative activity against human Panel prostate (Carcinoma cell lines) assessed as cell growth inhibition measured after 48 hrs by SRB assay
[31] = system: Panel leukemia (Carcinoma cell lines); assay: cells; details: Homo sapiens, 48 h, read-out: INH
[32] = system: UACC-257; assay: Antiproliferative activity against human UACC-257 cells assessed as cell growth inhibition measured after 48 hrs by SRB assay; details: UACC-257, 48 h
[33] = system: Panel CNS (Carcinoma cell lines); assay: Antiproliferative activity against human Panel CNS (Carcinoma cell lines) assessed as cell growth inhibition measured after 48 hrs by SRB assay
[34] = system: SK-MEL-2; assay: Antiproliferative activity against human SK-MEL-2 cells assessed as cell growth inhibition measured after 48 hrs by SRB assay; details: SK-MEL-2, 48 h
[35] = system: UACC-62; assay: Antiproliferative activity against human UACC-62 cells assessed as total growth inhibition measured after 48 hrs by SRB assay; details: UACC-62, 48 h
[36] = system: Panel colon (Carcinoma cell lines); assay: cells; details: Homo sapiens, 48 h, read-out: INH
[37] = system: SK-MEL-5; assay: Antiproliferative activity against human SK-MEL-5 cells assessed as cell growth inhibition measured after 48 hrs by SRB assay; details: SK-MEL-5, 48 h
[38] = biological target: Mitogen-activated protein kinase 8 (Homo sapiens, UniProt P45983); assay: Inhibition of MAPK8 (unknown origin) incubated for 1 hr by qPCR analysis
Method in brief: (§2)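 Competition binding assay. Kinases were either T7-phage-tagged (grown in an E. coli BL21-derived host) or expressed in HEK-293 cells and DNA-tagged. […] Bound kinase was eluted with non-biotinylated ligand and quantified by qPCR.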

[39] = biological target: T1, Receptor-type tyrosine-protein kinase FLT3 (Homo sapiens, UniProt P36888); assay: Inhibition of FLT3 (unknown origin) incubated for 1 hr by qPCR analysis; method in brief: as §2
T1 sequence (P36888 whole entry): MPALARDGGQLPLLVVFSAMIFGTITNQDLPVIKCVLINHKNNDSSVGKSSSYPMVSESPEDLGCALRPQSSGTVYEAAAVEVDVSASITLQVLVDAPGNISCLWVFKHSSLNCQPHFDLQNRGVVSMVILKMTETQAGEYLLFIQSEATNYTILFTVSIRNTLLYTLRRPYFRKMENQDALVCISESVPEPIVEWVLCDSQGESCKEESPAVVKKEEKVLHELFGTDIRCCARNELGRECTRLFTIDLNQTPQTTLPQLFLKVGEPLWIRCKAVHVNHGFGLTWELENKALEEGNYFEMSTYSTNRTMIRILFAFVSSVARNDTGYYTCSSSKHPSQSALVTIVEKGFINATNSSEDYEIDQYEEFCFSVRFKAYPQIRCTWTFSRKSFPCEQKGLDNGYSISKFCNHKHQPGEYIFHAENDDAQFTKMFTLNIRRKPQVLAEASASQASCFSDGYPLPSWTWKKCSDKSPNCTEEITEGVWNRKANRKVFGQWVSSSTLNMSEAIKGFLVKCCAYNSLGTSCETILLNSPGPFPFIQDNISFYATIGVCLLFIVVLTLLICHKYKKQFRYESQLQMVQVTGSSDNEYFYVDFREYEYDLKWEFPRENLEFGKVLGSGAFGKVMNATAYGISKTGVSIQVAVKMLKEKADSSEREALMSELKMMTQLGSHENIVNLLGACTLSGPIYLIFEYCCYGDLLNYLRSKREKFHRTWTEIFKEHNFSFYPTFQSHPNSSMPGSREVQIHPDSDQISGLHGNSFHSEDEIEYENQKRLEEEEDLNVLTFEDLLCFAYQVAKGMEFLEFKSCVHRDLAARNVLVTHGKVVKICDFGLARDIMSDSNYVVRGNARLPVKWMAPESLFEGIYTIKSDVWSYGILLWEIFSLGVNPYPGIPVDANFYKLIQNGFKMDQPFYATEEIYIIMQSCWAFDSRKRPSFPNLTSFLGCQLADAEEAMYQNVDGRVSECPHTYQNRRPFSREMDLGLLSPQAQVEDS

[40] = biological target: Serine/threonine-protein kinase/endoribonuclease IRE1 (Homo sapiens, UniProt O75460); assay: Inhibition of ERN1 (unknown origin) incubated for 1 hr by qPCR analysis; method in brief: as §2
[41] = biological target: Tyrosine-protein kinase ABL1 (Homo sapiens, UniProt P00519); assay: Inhibition of ABL1 (unknown origin) incubated for 1 hr by qPCR analysis
[42] = biological target: Mitogen-activated protein kinase 14 (Homo sapiens, UniProt Q16539); assay: Inhibition of MAPK14 (unknown origin) incubated for 1 hr by qPCR analysis; method in brief: as §2
[43] = biological target: Mitogen-activated protein kinase kinase kinase 20 (Homo sapiens, UniProt Q9NYL2); assay: Inhibition of ZAK (unknown origin) incubated for 1 hr by qPCR analysis; method in brief: as §2
[44] = biological target: Homeodomain-interacting protein kinase 1 (Homo sapiens, UniProt Q86Z02); assay: Inhibition of HIPK1 (unknown origin) incubated for 1 hr by qPCR analysis; method in brief: as §2
[45] = biological target: Mitogen-activated protein kinase 11 (Homo sapiens, UniProt Q15759); assay: Inhibition of MAPK11 (unknown origin) incubated for 1 hr by qPCR analysis; method in brief: as §2
Mitogen-activated protein kinase 11, sequence (Q15759 whole entry): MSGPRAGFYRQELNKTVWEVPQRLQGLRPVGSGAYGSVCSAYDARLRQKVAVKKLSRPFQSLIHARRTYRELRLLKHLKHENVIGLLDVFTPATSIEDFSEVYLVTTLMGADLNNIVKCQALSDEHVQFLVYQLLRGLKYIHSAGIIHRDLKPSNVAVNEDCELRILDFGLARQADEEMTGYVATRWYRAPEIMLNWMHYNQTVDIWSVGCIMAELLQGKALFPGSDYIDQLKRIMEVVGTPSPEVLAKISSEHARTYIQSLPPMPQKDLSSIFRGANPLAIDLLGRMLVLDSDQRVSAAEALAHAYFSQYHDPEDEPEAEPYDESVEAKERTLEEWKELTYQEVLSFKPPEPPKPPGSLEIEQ

RAF proto-oncogene serine/threonine-protein kinase, sequence (P04049 whole entry): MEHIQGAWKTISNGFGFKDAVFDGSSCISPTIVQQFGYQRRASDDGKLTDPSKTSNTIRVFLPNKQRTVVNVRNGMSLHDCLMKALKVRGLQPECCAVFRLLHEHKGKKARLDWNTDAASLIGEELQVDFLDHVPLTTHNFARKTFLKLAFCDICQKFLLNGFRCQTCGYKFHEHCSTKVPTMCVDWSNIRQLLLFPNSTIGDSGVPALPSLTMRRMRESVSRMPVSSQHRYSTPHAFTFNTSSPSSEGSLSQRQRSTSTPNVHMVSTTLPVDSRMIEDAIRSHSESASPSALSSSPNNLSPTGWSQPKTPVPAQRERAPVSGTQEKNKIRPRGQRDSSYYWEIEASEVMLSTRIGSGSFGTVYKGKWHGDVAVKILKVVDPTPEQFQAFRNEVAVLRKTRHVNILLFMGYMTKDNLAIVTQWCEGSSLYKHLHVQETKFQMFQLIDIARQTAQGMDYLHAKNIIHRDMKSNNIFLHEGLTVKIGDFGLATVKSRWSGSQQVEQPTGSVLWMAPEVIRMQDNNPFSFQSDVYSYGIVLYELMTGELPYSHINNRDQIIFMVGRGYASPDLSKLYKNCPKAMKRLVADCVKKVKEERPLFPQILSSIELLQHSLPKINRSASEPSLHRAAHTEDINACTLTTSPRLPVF
Serine/threonine-protein kinase B-raf (Homo sapiens, UniProt P15056), sequence (P15056 whole entry): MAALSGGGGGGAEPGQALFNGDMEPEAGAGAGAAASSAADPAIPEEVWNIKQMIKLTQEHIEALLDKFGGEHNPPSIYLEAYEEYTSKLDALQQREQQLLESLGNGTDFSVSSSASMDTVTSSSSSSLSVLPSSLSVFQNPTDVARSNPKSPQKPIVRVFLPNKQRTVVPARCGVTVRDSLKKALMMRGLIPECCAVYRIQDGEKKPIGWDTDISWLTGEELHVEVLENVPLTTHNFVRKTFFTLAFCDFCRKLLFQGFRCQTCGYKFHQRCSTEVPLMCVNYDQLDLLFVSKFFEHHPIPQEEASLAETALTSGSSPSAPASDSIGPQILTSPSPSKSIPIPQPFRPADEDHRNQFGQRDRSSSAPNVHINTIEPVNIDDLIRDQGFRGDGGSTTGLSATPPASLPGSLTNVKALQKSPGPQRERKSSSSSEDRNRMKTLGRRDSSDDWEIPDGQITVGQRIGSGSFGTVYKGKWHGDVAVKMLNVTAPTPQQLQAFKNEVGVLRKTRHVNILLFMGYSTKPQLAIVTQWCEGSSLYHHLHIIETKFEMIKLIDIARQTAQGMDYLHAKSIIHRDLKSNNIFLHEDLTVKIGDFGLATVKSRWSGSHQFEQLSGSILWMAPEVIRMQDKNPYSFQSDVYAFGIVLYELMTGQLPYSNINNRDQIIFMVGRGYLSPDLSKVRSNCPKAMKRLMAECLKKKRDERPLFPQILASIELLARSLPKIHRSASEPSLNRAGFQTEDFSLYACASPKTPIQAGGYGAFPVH
Serine/threonine-protein kinase/endoribonuclease IRE1, sequence (O75460 whole entry): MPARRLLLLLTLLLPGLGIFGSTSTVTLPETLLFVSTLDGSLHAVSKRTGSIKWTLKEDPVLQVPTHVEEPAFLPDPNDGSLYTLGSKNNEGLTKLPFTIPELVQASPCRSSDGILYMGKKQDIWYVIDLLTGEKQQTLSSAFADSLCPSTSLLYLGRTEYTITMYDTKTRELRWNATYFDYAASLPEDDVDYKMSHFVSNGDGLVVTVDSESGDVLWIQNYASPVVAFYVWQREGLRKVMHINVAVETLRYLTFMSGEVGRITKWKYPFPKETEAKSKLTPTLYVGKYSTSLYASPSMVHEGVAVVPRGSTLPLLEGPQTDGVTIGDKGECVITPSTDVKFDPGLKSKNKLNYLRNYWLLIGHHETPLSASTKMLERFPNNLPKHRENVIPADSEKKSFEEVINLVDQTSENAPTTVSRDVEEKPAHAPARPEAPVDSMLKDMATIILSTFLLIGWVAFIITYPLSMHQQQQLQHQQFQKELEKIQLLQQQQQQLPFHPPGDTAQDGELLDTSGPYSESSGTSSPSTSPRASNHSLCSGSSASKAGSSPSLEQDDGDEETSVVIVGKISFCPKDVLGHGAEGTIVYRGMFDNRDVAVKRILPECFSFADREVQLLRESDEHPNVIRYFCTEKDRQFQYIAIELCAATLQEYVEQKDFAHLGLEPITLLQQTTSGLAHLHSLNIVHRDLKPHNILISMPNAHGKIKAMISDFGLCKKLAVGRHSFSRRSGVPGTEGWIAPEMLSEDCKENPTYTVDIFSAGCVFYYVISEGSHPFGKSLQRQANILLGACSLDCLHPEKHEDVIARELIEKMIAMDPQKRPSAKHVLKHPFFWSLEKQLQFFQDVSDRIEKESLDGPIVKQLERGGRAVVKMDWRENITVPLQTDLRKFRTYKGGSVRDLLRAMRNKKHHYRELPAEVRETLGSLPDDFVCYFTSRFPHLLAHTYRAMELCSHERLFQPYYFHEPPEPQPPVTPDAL
Homeodomain-interacting protein kinase 1, sequence (Q86Z02 whole entry): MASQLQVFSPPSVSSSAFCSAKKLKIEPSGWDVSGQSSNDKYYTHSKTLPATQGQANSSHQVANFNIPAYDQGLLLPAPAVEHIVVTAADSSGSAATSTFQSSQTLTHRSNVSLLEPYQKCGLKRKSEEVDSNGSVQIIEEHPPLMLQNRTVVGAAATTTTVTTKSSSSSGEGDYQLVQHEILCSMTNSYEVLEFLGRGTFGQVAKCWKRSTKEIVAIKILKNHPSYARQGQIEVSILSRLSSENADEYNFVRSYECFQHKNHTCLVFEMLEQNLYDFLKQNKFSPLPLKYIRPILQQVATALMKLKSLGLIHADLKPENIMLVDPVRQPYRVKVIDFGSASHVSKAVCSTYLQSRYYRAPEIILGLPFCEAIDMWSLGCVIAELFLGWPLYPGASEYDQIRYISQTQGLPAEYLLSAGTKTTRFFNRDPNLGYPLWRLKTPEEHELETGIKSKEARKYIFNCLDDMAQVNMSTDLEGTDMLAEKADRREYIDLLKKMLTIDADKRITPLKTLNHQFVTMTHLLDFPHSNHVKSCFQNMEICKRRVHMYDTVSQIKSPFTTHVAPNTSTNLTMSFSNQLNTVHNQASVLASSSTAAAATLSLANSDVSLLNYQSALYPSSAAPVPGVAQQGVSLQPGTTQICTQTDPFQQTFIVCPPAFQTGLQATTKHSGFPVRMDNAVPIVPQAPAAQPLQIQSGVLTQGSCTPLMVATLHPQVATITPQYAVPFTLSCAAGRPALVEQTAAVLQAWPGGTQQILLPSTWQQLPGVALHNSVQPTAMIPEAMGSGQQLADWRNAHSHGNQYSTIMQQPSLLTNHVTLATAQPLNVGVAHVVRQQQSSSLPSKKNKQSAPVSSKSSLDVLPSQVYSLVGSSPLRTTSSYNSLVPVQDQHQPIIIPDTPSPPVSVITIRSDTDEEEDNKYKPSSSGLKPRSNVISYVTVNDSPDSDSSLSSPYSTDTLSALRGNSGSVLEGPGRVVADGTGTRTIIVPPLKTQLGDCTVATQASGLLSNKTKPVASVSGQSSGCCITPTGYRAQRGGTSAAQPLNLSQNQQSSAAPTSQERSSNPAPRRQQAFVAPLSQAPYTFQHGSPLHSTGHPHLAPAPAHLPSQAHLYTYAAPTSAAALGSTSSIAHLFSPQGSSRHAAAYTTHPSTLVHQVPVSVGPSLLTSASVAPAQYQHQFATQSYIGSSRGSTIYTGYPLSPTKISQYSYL
Mitogen-activated protein kinase 14, sequence (Q16539 whole entry): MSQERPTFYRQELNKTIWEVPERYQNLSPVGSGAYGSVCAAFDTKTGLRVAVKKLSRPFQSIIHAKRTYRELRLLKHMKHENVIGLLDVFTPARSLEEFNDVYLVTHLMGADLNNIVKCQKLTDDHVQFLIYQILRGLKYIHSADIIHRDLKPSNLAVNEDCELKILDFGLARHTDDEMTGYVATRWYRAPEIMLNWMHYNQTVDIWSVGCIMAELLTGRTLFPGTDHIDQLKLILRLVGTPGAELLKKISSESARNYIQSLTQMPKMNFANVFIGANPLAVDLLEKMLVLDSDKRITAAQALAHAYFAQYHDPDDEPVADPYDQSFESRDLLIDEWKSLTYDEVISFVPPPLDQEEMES
Mitogen-activated protein kinase 8, sequence (P45983 whole entry): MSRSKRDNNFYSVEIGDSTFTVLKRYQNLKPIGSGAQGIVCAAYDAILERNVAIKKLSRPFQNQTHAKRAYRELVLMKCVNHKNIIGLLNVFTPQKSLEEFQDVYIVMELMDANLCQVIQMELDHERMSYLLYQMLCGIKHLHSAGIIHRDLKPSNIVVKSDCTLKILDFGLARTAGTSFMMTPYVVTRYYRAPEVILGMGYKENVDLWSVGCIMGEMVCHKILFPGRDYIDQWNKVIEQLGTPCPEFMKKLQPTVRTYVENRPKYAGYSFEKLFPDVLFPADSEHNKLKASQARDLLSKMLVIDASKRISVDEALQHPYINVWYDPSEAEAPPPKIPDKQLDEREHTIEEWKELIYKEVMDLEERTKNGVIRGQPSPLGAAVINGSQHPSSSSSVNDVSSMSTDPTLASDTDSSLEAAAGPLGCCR

IC50 [1]: 21.3 µM
IC50 [2]: 19.3 µM
IC50 [5]: 26.6 µM
Structure (SMILES): COc1ccc(-c2nc3sccn3c2-c2ccnc(NCCNS(=O)(=O)c3ccc(C)cc3)n2)cc1
IC50 at 48 h [3]: 466 µM
IC50 at 48 h [4]: 126 µM

IC50 [1]: 0.172 µM
IC50 [11]: 2.19 µM
IC50 [14]: 1.2 µM
IC50 [17]: 3.57 µM
IC50 [21]: 13.3 µM
IC50 [22]: 2.99 µM
IC50 [23]: 4.03 µM
IC50 [24]: 3.7 µM
IC50 [29]: 5.7 µM
IC50 [30]: 2.45 µM
IC50 [33]: 6.46 µM
IC50 [34]: 4.9 µM
IC50 [37]: 1.7 µM
Structure (SMILES): COc1ccc(S(=O)(=O)NCCNc2nccc(-c3c(-c4ccccc4)nc4sccn34)n2)cc1
TGI [6]: > 100 µM
TGI [7]: > 100 µM
IC50 [8]: 2.7 µM
inhibition at 10 µM [9]: 73.2%
TGI [10]: > 100 µM
IC50 [12]: 8.7 µM
TGI [13]: > 100 µM
selectivity ratio [15]: 6.4
TGI [16]: > 100 µM
IC50 [18]: 5.42 µM
TGI [19]: > 100 µM
IC50 [20]: 1.1 µM
IC50 at 48 h [3]: 60.2 µM
IC50 at 48 h [4]: 55.6 µM
TGI [25]: > 100 µM
TGI [26]: > 100 µM
IC50 [27]: 3.9 µM
inhibition at 10 µM [28]: 83.8%
inhibition at 10 µM [31]: 81.3%
IC50 [32]: 6.4 µM
TGI [35]: > 100 µM
inhibition at 10 µM [36]: 76.7%

IC50 [1]: 0.006 µM
IC50 [38]: 1.35 µM
IC50 [39]: 1.99 µM
IC50 [40]: 9.54 µM
IC50 [41]: 10.4 µM
IC50 [2]: 0.0027 µM
IC50 [42]: 2.01 µM
IC50 [43]: 7.58 µM
IC50 [44]: 5.13 µM
IC50 [45]: 1.21 µM
Structure (SMILES): O=S(=O)(NCCNc1nccc(-c2c(-c3cccc(O)c3)nc3sccn23)n1)c1ccc(F)cc1
